Reference: ChEMBL document CHEMBL1135746, “Structure-activity relationships of the antimalarial agent artemisinin. 7. Direct modification of (+)-artemisinin and in vivo antimalarial screening of new, potential preclinical antimalarial candidates” (J Med Chem, 2002)
In brackets after ≈: the same amount, converted by molar mass. Several values for one entry are separate records, joined by “and”; a condition that tells them apart may be missing. Identical values can stand only once. Activity calls are given as the source filed them. The rule behind the calls is not given here.

Columns and labels:
Plasmodium berghei [1] = experiment: Antimalarial activity in Plasmodium berghei infected mice (Mus musculus) at 32 mg/kg/day peroral dose; assay type: functional; conditions: route oral
Method in brief: (§1)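 CD-1 mice (16-18 g), quarantined 2 weeks, then infected with P. berghei (Thompson test). Treatment was given on days 3-5 postinfection. Subcutaneous dosing was a single injection; oral dosing was by gavage of a peanut-oil suspension. Groups of 5 mice were used. Survival was scored out of 5 and parasitemia was followed up to 60 days postinfection.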

Plasmodium berghei [2] = experiment: Antimalarial activity in Plasmodium berghei infected mice (Mus musculus) at 32 mg/kg/day subcutaneous dose; assay type: functional; method in brief: as §1
Plasmodium berghei [3] = experiment: Antimalarial activity in Plasmodium berghei infected mice (Mus musculus) at 8 mg/kg/day peroral dose; assay type: functional; conditions: route oral; method in brief: as §1
Plasmodium berghei [4] = experiment: Antimalarial activity in Plasmodium berghei infected mice (Mus musculus) at 8 mg/kg/day subcutaneous dose; assay type: functional; method in brief: as §1
Plasmodium berghei [5] = experiment: Antimalarial activity in Plasmodium berghei infected mice (Mus musculus) after 128 mg/kg/day subcutaneous dose; assay type: functional; method in brief: as §1
Plasmodium berghei [6] = experiment: Effective dose ED50 against Plasmodium berghei N in mice (Mus musculus) malaria model after subcutaneous administration; assay type: functional; conditions: for ED50: Plasmodium berghei, sc, read-out: ED50
Plasmodium falciparum [7] = experiment: Inhibitory activity against Plasmodium falciparum K1; assay type: functional, organism-based
Plasmodium yoelii [8] = experiment: Effective subcutaneous dose ED50 against Plasmodium yoelii sspNS; assay type: functional; conditions: sc
Plasmodium falciparum [9] = experiment: Inhibitory activity against Plasmodium falciparum W2; assay type: functional, organism-based
Method in brief: (§2)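 Parasitized human red blood cells were used in short-term microtitre cultures. Compounds were dissolved in DMSO and diluted 400-fold in culture medium with plasma, giving a starting concentration of at least 12 500 ng/mL. Activity was measured as inhibition of parasite uptake of a radiolabelled nucleic acid precursor.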

Plasmodium berghei [10] = experiment: Effective dose ED90 against Plasmodium berghei N in mice (Mus musculus) malaria model after subcutaneous administration; assay type: functional
Plasmodium falciparum [11] = experiment: Inhibitory activity against Plasmodium falciparum D6; assay type: functional, organism-based; method in brief: as §2
Plasmodium yoelii [12] = experiment: Effective dose ED90 against Plasmodium yoelii sspNS on subcutaneous dose; assay type: functional; conditions: sc
Plasmodium falciparum [13] = experiment: Inhibitory activity against Plasmodium falciparum NF54; assay type: functional, organism-based
Plasmodium berghei [14] = experiment: Effective dose ED50 against Plasmodium berghei N in mice (Mus musculus) malaria model after peroral administration; assay type: functional; conditions: Plasmodium berghei, po; read-out: ED50
Plasmodium berghei [15] = experiment: Effective dose ED90 against Plasmodium berghei N in mice (Mus musculus) malaria model after peroral administration; assay type: functional; conditions: po
Plasmodium berghei [16] = experiment: Effective dose ED90 against Plasmodium berghei N in mice (Mus musculus) malaria model after oral administration; assay type: functional
Plasmodium yoelii [17] = experiment: Effective subcutaneous dose ED90 against Plasmodium yoelii NS; assay type: functional
Plasmodium berghei [18] = experiment: Antimalarial activity in Plasmodium berghei infected mice (Mus musculus) at 128 mg/kg/day peroral dose; assay type: functional; conditions: route oral; method in brief: as §1
Plasmodium yoelii [19] = experiment: Effective subcutaneous dose ED90 against Plasmodium yoelii sspNS; assay type: functional
Plasmodium berghei [20] = experiment: Antimalarial activity against Plasmodium berghei infected mice (Mus musculus) at 32 mg/kg/day subcutaneous dose; assay type: functional; method in brief: as §1
Plasmodium yoelii [21] = experiment: Percent suppression of Plasmodium […] NS infection in mice (Mus musculus) malaria model after 10 mg/kg peroral dose; assay type: functional; conditions: route oral
Plasmodium berghei [22] = experiment: Effective dose against Plasmodium berghei N in mice (Mus musculus) malaria model after peroral administration; assay type: functional; conditions: po
Plasmodium yoelii [23] = experiment: Effective dose against Plasmodium yoelii NS after 10 mg/kg peroral dose in mice (Mus musculus) malaria model; Not active; assay type: functional, organism-based; design: dose 10 mg/kg
Plasmodium berghei [24] = experiment: Percent suppression of Plasmodium berghei N infection in mice (Mus musculus) malaria model after peroral dose; assay type: functional
[25] = Plasmodium berghei, sc, read-out: ED90

`CCCC[C@H]1CO[C@@H]2O[C@]3(C)CC[C@H]4[C@H](C)CC[C@@H]1[C@@]24OO3` showed an Activity (Plasmodium berghei [1]) of 2, an Activity (Plasmodium berghei [2]) of 5 and an Activity (Plasmodium berghei [3]) of 0. It also gave an Activity (Plasmodium berghei [4]) of 5 and an Activity (Plasmodium berghei [5]) of 5.

Compound `C[C@@H]1CC[C@H]2[C@@H](CCCc3ccc(C(F)(F)F)cc3)CO[C@@H]3OC4(C)CC[C@@H]1[C@]32OO4` (single isomer, unassigned) has an ED50 (Plasmodium berghei [6]) of 0.44 mg/kg, an IC50 (Plasmodium falciparum [7]) of 0.0395 µg/mL (≈ 0.0898 µM) and an ED50 (Plasmodium yoelii [8]) of 0.67 mg/kg. For the same compound, the IC50 (Plasmodium falciparum [9]) was 0.058 µg/mL (≈ 0.132 µM), the ED90 (Plasmodium berghei [10]) was 0.8 mg/kg and 2.1 mg/kg and the IC50 (Plasmodium falciparum [11]) was 0.0281 µg/mL (≈ 0.0639 µM). It also gave an ED90 (Plasmodium yoelii [12]) of 1.25 mg/kg and an IC50 (Plasmodium falciparum [13]) of 0.102 µg/mL (≈ 0.23 µM).

`C[C@@H]1CC[C@H]2[C@@H](CCCc3cccc(C(F)(F)F)c3)CO[C@@H]3OC4(C)CC[C@@H]1[C@]32OO4` (single isomer, unassigned) was tested, and the ED50 (Plasmodium berghei [14]) was 1.25 mg/kg, the ED50 (Plasmodium berghei [6]) was 0.4 mg/kg and the IC50 (Plasmodium falciparum [7]) was 0.012 µg/mL (≈ 0.0272 µM). The ED50 (Plasmodium yoelii [8]) was 0.6 mg/kg, the IC50 (Plasmodium falciparum [9]) was 0.0303 µg/mL (≈ 0.0688 µM) and the ED90 (Plasmodium berghei [10]; [25]) was 0.75 mg/kg. For the same compound, the ED90 (Plasmodium berghei [15]) was 4.4 mg/kg, the IC50 (Plasmodium falciparum [11]) was 0.00848 µg/mL (≈ 0.0193 µM) and the ED90 (Plasmodium yoelii [12]) was 1 mg/kg. For the same compound, the IC50 (Plasmodium falciparum [13]) was 0.0356 µg/mL (≈ 0.0808 µM).

In the case of `C[C@@H]1CC[C@H]2[C@@H](CCCc3ccccc3)CO[C@@H]3OC4(C)CC[C@@H]1[C@]32OO4` (single isomer, unassigned), the Activity (Plasmodium berghei [1]) is reported as 4, the Activity (Plasmodium berghei [2]) is reported as 5 and the ED90 (Plasmodium berghei [6]) is reported as 1. The Activity (Plasmodium berghei [3]) was 0, the ED90 (Plasmodium berghei [16]) was 3.4 and the ED90 (Plasmodium yoelii [17]) was 0.9. For the same compound, the Activity (Plasmodium berghei [4]) was 0, the Activity (Plasmodium berghei [5]) was 5 and the IC50 (Plasmodium falciparum [11]) was 0.0009 µg/mL (≈ 0.00242 µM). For the same compound, the Activity (Plasmodium berghei [18]) was 5.

Work on `C[C@@H]1CC[C@H]2[C@@H](CCCc3ccc(Cl)cc3)CO[C@@H]3OC4(C)CC[C@@H]1[C@]32OO4` (single isomer, unassigned) yielded an ED90 (Plasmodium yoelii [19]) of 1, an Activity (Plasmodium berghei [2]) of 5 and an IC50 (Plasmodium falciparum [9]) of 0.0026 µg/mL (≈ 0.00639 µM). The Activity (Plasmodium berghei [5]) was 5, the Survival dose (Plasmodium berghei [20]) was 5 and the IC50 (Plasmodium falciparum [11]) was 0.0019 µg/mL (≈ 0.00467 µM). It also gave an Activity (Plasmodium berghei [18]) of 5.

For `COc1ccc(CCC[C@H]2CO[C@@H]3OC4(C)CC[C@H]5[C@H](C)CC[C@@H]2[C@@]35OO4)cc1` (single isomer, unassigned), the Activity (Plasmodium berghei [1]) was 5, the Activity (Plasmodium berghei [2]) was 5 and the Activity (Plasmodium berghei [3]) was 0. The Activity (Plasmodium berghei [4]) was 0, the Activity (Plasmodium berghei [5]) was 5 and the Activity (Plasmodium berghei [18]) was 5.

Compound `C[C@@H]1CC[C@H]2[C@@H](CCCc3cccc(Cl)c3)CO[C@@H]3OC4(C)CC[C@@H]1[C@]32OO4` (single isomer, unassigned) has an ED50 (Plasmodium berghei [14]) of 2 mg/kg, an ED50 (Plasmodium berghei [6]) of 0.5 mg/kg and an IC50 (Plasmodium falciparum [7]) of 0.0101 µg/mL (≈ 0.0247 µM). For the same compound, the ED50 (Plasmodium yoelii [8]) was 0.6 mg/kg, the IC50 (Plasmodium falciparum [9]) was 0.0216 µg/mL (≈ 0.0531 µM) and the ED90 (Plasmodium berghei [10]; [25]) was 0.9 mg/kg. It also gave an ED90 (Plasmodium berghei [15]) of 8.3 mg/kg, an IC50 (Plasmodium falciparum [11]) of 0.00755 µg/mL (≈ 0.0186 µM) and an ED90 (Plasmodium yoelii [12]) of 1 mg/kg. For the same compound, the IC50 (Plasmodium falciparum [13]) was 0.0183 µg/mL (≈ 0.0449 µM).

`C[C@@H]1CC[C@H]2[C@@H](CCCc3cccc(F)c3)CO[C@@H]3OC4(C)CC[C@@H]1[C@]32OO4` (single isomer, unassigned) was tested, and the ED50 (Plasmodium berghei [14]) was 0.9 mg/kg, the ED50 (Plasmodium berghei [6]) was 0.46 mg/kg and the IC50 (Plasmodium falciparum [7]) was 0.0116 µg/mL (≈ 0.0296 µM). The ED50 (Plasmodium yoelii [8]) was 0.58 mg/kg, the IC50 (Plasmodium falciparum [9]) was 0.0268 µg/mL (≈ 0.0687 µM) and the ED90 (Plasmodium berghei [10]; [25]) was 0.85 mg/kg. The ED90 (Plasmodium berghei [15]) was 3.4 mg/kg, the IC50 (Plasmodium falciparum [11]) was 0.00828 µg/mL (≈ 0.0212 µM) and the ED90 (Plasmodium yoelii [12]) was 1 mg/kg. It also gave an IC50 (Plasmodium falciparum [13]) of 0.0418 µg/mL (≈ 0.107 µM).

Work on `C[C@@H]1CC[C@H]2[C@@H](CCCC(F)(F)F)CO[C@@H]3OC4(C)CC[C@@H]1[C@]32OO4` (single isomer, unassigned) yielded an Activity (Plasmodium yoelii [21]) of 0.3%, an ED50 (Plasmodium berghei [22]) greater than 10 mg/kg and an ED90 (Plasmodium berghei [22]) greater than 10 mg/kg. The NA (Plasmodium yoelii [23]) was “inactive”, the Activity (Plasmodium berghei [24]) was 6.5% and the IC50 (Plasmodium falciparum [9]) was 0.00887 µg/mL (≈ 0.0243 µM). The IC50 (Plasmodium falciparum [11]) was 0.0125 µg/mL (≈ 0.0342 µM).
